# Results reported in PubChem BioAssay AID504383 (The Scripps Research Institute Molecular Screening Center, 2011).
# About 1,200 (48%) of roughly 2,500 compounds were called active.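 Rule for the calls: active = mean activation above the low control average plus 3 SD, as set in the primary screen (cut at about 12% in these data); inactive = the rest.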 So high a share suggests a set chosen from earlier hits. Some of the results follow.
# Target: Troponin I, cardiac muscle (Homo sapiens) + Troponin T, cardiac muscle (Homo sapiens) + Troponin C, slow skeletal and cardiac muscles (Homo sapiens) (UniProt P19429+P45379+P63316)
# Experiment: calcium sensitizers of cardiac thin filaments – biochemical, IANBD-TnC fluorescence, triplicate, confirmation (AID 504383);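 note: 0% = DMSO at 0.472 mM calcium and 100% = DMSO at 2.9 mM calcium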
# Details: IANBD-labeled cardiac RTF, Ca2+ sensitivity fluorescence; at 7.2 µM; active compounds read high; scaled from EC20 to saturating calcium; tested at EC20 calcium, 0.472 mM
# Outline: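 Test system: labelled regulated thin filament protein complex. Dosing: single nominal compound dose of 7.2 µM. Benchmarks: EC20 and EC100 calcium wells. Read-out basis: fluorescence gain scaled between EC20 and EC100 calcium controls. Probe or stimulus: submaximal calcium at 0.472 mM (EC20). Technique: fluorescence. Times: 15 min compound exposure, 25 °C.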
row,SMILES,activation
1,CCC1(O)C(=O)OCc2c1cc1n(c2=O)Cc2cc3cc(O)ccc3nc2-1 (configuration not stated),16.1% (active)
2,COc1cccc(/C=C(/C#N)c2nc3ccccc3[nH]2)c1OC(C)C(=O)O (configuration not stated),5.66% (inactive)
3,Nc1nc(SCc2cccc(Br)c2)n[nH]1,9.18% (inactive)
4,CCN(CC(=O)Nc1ccccc1C(=O)NC1CC1)Cc1cccs1,89.2% (active)
5,CCC(C)NC(=O)C1CC(=O)N(CCc2ccc(F)cc2)C1 (configuration not stated),331% (active)
6,COc1cc(CCCN2C(=S)NC[C@@H]2CC2CCCCC2)cc(OC)c1OC,88.2% (active)
7,O=C1/C(=C/c2cccnc2)SC(=S)N1N1CCOCC1,12.4% (active)
8,CCN(CC)c1ccc2cc(C(C)=O)c(=O)oc2c1,0.78% (inactive)
9,COc1ccc(/C=C/C(=O)c2nc3ccccc3n2CC(=O)c2ccc(OC)cc2)cc1,-1.84% (inactive)
10,CN(C)CCCN1C(=O)c2cccc3c([N+](=O)[O-])ccc(c23)C1=O,38.5% (active)
11,COc1ccc(S(=O)(=O)N2CN(Cc3ccco3)c3nc4ccccc4nc32)cc1,127% (active)
12,CN(C)c1ccc(/C=C/c2cc[n+](C)c3ccccc23)cc1,6.25% (inactive)
13,CC(C)(C)c1ccc(-c2n[nH]c(=S)n2CC2CCCO2)cc1 (configuration not stated),101% (active)
14,CCN1CC=C2C(C#N)=C(N)C(C#N)(C#N)[C@H](c3cccc(OC)c3OC)[C@H]2C1,14.7% (active)
15,COc1ccc(/C=C/C=C2\N=C(SC)SC2=O)cc1,6.95% (inactive)
16,O=C(NCCNC(=O)c1cccs1)c1ccco1,40.3% (active)
17,Cc1ccccc1NC(=S)Nc1ccc(Br)cc1,9.23% (inactive)
18,C#CCN1C(=O)S/C(=C/C=C/c2ccc(N(C)C)cc2)C1=O,9.72% (inactive)
19,COc1ccc(C(=O)Nc2ccccc2-c2ccccc2)cc1Cl,11% (inactive)
20,O=C(NCCOc1ccccc1Cl)C(=O)Nc1ccccc1,11.1% (inactive)
21,COc1ccc2nc(C)cc(NCc3ccc(F)cc3)c2c1,10.7% (inactive)
22,O=c1[nH]c(-[n+]2ccccc2)c(/C=N/NC([S-])=Nc2ccccc2)s1,8.23% (inactive)
23,Cc1ccc(OCCCC(=O)NC2CCCCC2)cc1,4.78% (inactive)
24,Cc1ccc(-c2nc(N)sc2CC(=O)OCC(=O)NCCC(C)C)cc1,10.3% (inactive)
25,O=c1cc(-c2ccccc2)oc2ccc(Br)cc12,6.06% (inactive)

row,SMILES,activation
1,COc1ccccc1N1C(C)=CC(=C(C#N)c2nc3ccccc3s2)C=C1C,11.1% (inactive)
2,CC1(c2cccc(Br)c2)NC(=O)NC1=O (configuration not stated),52.2% (active)
3,COc1ccc(C2NN=C(c3c[nH]c4ccccc34)C2O)cc1 (configuration not stated),36.2% (active)
4,Cn1cc(/C=C2\SC(=S)N(NC(=O)c3ccccc3Cl)C2=O)c2ccccc21,23.3% (active)
5,CC[n+]1c(/C=C/N(C)c2ccccc2)oc2ccc(F)cc21,14.5% (active)
6,O=C(N/N=C\c1c(O)ccc2ccccc12)c1cncc(Br)c1,20% (active)
7,CCOC(=O)Cn1c(=NC(=O)c2cc(-c3cccs3)nc3ccccc23)sc2cc(S(N)(=O)=O)ccc21,1.79% (inactive)
8,O=C(CSc1nncc2ccccc12)Nc1ccc(F)cc1,170% (active)
9,N#C/C(=C/c1ccc(N2CCCCC2)o1)C(=O)NCCc1c[nH]c2ccccc12,40.9% (active)
10,COc1cc(/C=C2\SC(=Nc3ccc(Cl)c(C(=O)O)c3)NC2=O)c(Br)c(Br)c1O,54% (active)
11,Cc1cc2nc3c(=O)n(CCc4ccccc4)c(=O)[nH]c3nc2cc1N,17.3% (active)
12,CC1(C)C2CCC(C2)C1(C)N=C1OC(CCl)CS1 (configuration not stated),3.58% (inactive)
13,COCC(=O)NC1CCN(S(=O)(=O)c2cccc(C(C)=O)c2)CC1,14.3% (active)
14,COc1cccc(OCCCn2cc(/C=C3/C(=N)N4C=C(C)SC4=NC3=O)c3ccccc32)c1,9.3% (inactive)
15,CCOC(=O)/C(=N\Nc1ccc(C(C)=O)cc1)c1csc(Nc2ccccc2)n1,11.1% (inactive)
16,Cc1ccc2c(c1)N(CC(=O)N1CCCc3ccccc31)C(=O)C(C)O2 (configuration not stated),21.6% (active)
17,Cc1cccc(C)c1-n1c(C)nn(-c2ncc(C(F)(F)F)cc2Cl)c1=O,2.27% (inactive)
18,Cc1cccn2c(=O)c(/C=C3\SC(=S)N(CC(C)C)C3=O)c(NCCCOC(C)C)nc12,111% (active)
19,COc1ccc(N(CC(=O)Nc2ccccc2C(=O)NCC(C)C)S(C)(=O)=O)cc1,4.96% (inactive)
20,CCOC(=O)c1[nH]cnc1C(=O)Nc1ccccn1,12.4% (active)
21,COc1cc2nc(/C=C/c3ccc(N(C)C)cc3)sc2cc1SC,-0.52% (inactive)
22,CC1C2(C)OC(=N)C(C#N)(C(C)O2)C1(C#N)C#N (configuration not stated),13.7% (active)
23,N#CC(C#N)=C1C=C2C=C(N3CCCCCC3)CCC2CC1 (configuration not stated),5.58% (inactive)
24,CCOC(=O)/C(C#N)=N\Nc1cc(Cl)ccc1OC,6.36% (inactive)
25,CCN(CC)S(=O)(=O)c1ccc2[nH]cc(C(=O)NCCN3CCCCCC3)c(=O)c2c1,34.4% (active)

row,SMILES,activation
1,Cc1ccc(-c2nn(-c3ccccc3)cc2/C=C2\SC(=S)N(CCCCCC(=O)O)C2=O)o1,23.1% (active)
2,CS(=O)(=O)Nc1nc2n(n1)C(c1ccccc1)C=C(c1ccc(Br)cc1)N2 (configuration not stated),35.8% (active)
3,CN(C)C(CNC(=O)c1cccc(S(=O)(=O)N(C)C)c1)c1ccccc1 (configuration not stated),14.9% (active)
4,CCOC(=O)/C(C#N)=C/c1ccc(N2CCN(Cc3ccccc3)CC2)cc1,285% (active)
5,Cc1c(CN2CCCC(C)C2)c(O)n(CCO)c(=O)c1C#N (configuration not stated),11.9% (active)
6,Cc1ncn(C23CC4CC(CC(C4)C2)C3)n1,4.82% (inactive)
7,CCC(/C=C1\Oc2ccc(OC)cc2N1C)=C\c1sc2ccccc2[n+]1CCCS(=O)(=O)[O-],33.2% (active)
8,CC(=O)c1cc(NC(=O)c2ccccc2)c(=O)oc1/C=C/N(C)C,11.2% (inactive)
9,O=C(CC1C(=O)N(c2ccc(Cl)cc2)C(=S)N1CCc1ccncc1)Nc1ccc(F)cc1 (configuration not stated),3.64% (inactive)
10,O=C(N/N=C/c1cc([N+](=O)[O-])ccc1N1CCNCC1)c1ccc([N+](=O)[O-])cc1,19% (active)
11,COc1ccc(NC(=O)CC2C(=O)N(Cc3ccco3)C(=S)N2C(C)C)cc1 (configuration not stated),41.6% (active)
12,O=C(Cn1c(C(F)(F)F)nc2ccccc21)NCCN1CCCC1,-3.29% (inactive)
13,COC(=O)C(=N/Nc1ccccc1C(=O)OC)/C(C)=N/O,35.7% (active)
14,O=C(CNC(=O)c1cccc(Cl)c1)N/N=C/c1cccnc1,11% (inactive)
15,COC(=O)c1cnn2c(C(F)(F)F)cc(-c3ccco3)nc12,4.76% (inactive)
16,Cc1ccc(CNc2cccnc2)cc1,1.46% (inactive)
17,N#C/C(=C\c1ccc(-c2ccc(F)cc2)o1)C(=O)Nc1nc(-c2cccs2)cs1,81.8% (active)
18,COc1cccc2cc(-c3nc(-c4cccs4)cs3)c(=O)oc12,3.53% (inactive)
19,COc1ccc(/C=C2\Oc3cc(OC(=O)N4CCOCC4)ccc3C2=O)c(OC)c1,19.2% (active)
20,CC(C)(C)OC(=O)N1CCC(Cc2cc(-c3cccnc3)no2)(C(=O)O)CC1,15.8% (active)
21,COc1ccc(C2C(C(=O)c3ccccc3)N3c4ccccc4C=CC3C2[N+](=O)[O-])cc1 (configuration not stated),47.8% (active)
22,COC(=O)c1ccc(Oc2c(F)c(F)nc(N3CCOCC3)c2F)cc1,5.29% (inactive)
23,COc1ccc(O)c(/C=N/c2nc3ccccc3n2C)c1,10.8% (inactive)
24,O=C(Cn1cc(/C=N/NC(=O)c2cccc3ccccc23)c2ccccc21)Nc1ccc(F)cc1,56.1% (active)
25,Cc1nccc(-c2cccc(N/N=C(\C#N)C(=O)c3ccccc3)c2)n1,6.06% (inactive)

row,SMILES,activation
1,O=C(CN1CCN(c2ccccc2)CC1)Nc1cccc(C(F)(F)F)c1,5.41% (inactive)
2,CC(C)CC1C(C#N)=C(N)SC(N)=C1C#N,4.27% (inactive)
3,Cc1nc(NC(=O)c2ccccc2[N+](=O)[O-])sc1C(=O)N(C)C,11.2% (inactive)
4,Cc1ccc(CN2CCN(Cc3ccc(-n4cccn4)cc3C)CC2CCO)cc1 (configuration not stated),108% (active)
5,CN(C)c1ccc(N=Cc2nc(-c3ccccc3)oc2O)cc1,37.2% (active)
6,COc1ccccc1N1CCN(C(=O)c2cn(-c3ccccc3)nc2-c2cccnc2)CC1,10% (inactive)
7,CCOc1ccc2cc(/C=C/C(=O)c3ccco3)c(Cl)nc2c1,4.88% (inactive)
8,COC(=O)c1ccccc1NC(=O)[C@@H]1CCC(=O)N1C1OC(=O)c2c1ccc(OC)c2OC (some centres not stated),3.55% (inactive)
9,NC(=O)NC(=O)COC(=O)c1cccc(NS(=O)(=O)/C=C/c2ccccc2)c1,38.6% (active)
10,COc1ccccc1C1=NOC(Cn2c(=O)c3c(ncn3C)n(C)c2=O)C1 (configuration not stated),7.68% (inactive)
11,CN1CCN(CCOc2ccc(Cc3ccccc3)cc2)CC1,9.76% (inactive)
12,CSc1c(CC(=O)NCCO)n(C)c2ccccc12,23.2% (active)
13,CCN1C(=S)N[C@@H](CCc2ccccc2)[C@H](C(=O)OC)[C@H]1C,57.4% (active)
14,Nc1ccc(-c2c3ccc(=O)cc-3oc3cc(O)ccc23)cc1C(=O)O,4.67% (inactive)
15,COc1ccc(N2CCN(c3ccc([N+](=O)[O-])cc3Cl)CC2)cc1,41.8% (active)
16,CCN(CC)c1ccc2cc(S(=O)(=O)c3ccc(Cl)cc3)c(=O)oc2c1,372% (active)
17,CC(=O)Nc1sc(/C(C#N)=C/c2ccc(Cl)c(Cl)c2)nc1-c1ccc(C)cc1,-3.28% (inactive)
18,Cc1ccnc(N2C(=O)c3cccc4c([N+](=O)[O-])ccc(c34)C2=O)c1,16.1% (active)
19,O=C(O)CN1C(=O)/C(=C\c2cn(CC(=O)N3CCOCC3)c3ccccc23)SC1=S,16.6% (active)
20,COC(=O)c1ccc(CSc2nnc(NCc3ccccc3)s2)o1,17.8% (active)
21,CC1CCC(C(C)C)C(OC(=O)Cn2c(-c3ccccc3)[n+](C)c3ccccc32)C1 (configuration not stated),10.7% (inactive)
22,COC(=O)[C@H](Cc1ccccc1)NC(=O)Nc1ccc(OC)cc1,4.56% (inactive)
